Assay results reported in ChEMBL document CHEMBL4308830, “Design, Synthesis, and Characterization of 4-Undecylpiperidine-2-carboxamides as Positive Allosteric Modulators of the Serotonin (5-HT) 5-HT2C Receptor” (J Med Chem, 2018).
The source made the active and inactive calls. The calls are words filed in the database; no cut-off is given here.

How the values were obtained:
[1] = test system: Rattus norvegicus; assay: Reduction in cocaine cue reactivity in Sprague-Dawley rat assessed as decrease in active lever presses at 1 mg/kg, ip administered as single dose 15 mins prior to self administration of cocaine; format: functional, organism-based
In short: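 Catheterized male Sprague–Dawley rats self-administered cocaine (0.75 mg/kg/infusion iv, each paired with light/pump cue) in 14 daily 180 min sessions, reaching FR5 stability. After 24 h they received saline (1 mL/kg ip) or compound (1 mg/kg ip) 15 min before a cue reactivity test.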

[2] = molecular target: T1, 5-hydroxytryptamine receptor 2C (Homo sapiens) (UniProt P28335); assay: Intrinsic agonist activity at human 5-HT2CR expressed in CHO cells assessed as induction of intracellular calcium release at 1 nM incubated for 15 mins measured every 1 sec for 120 secs by calcium-4 dye based FLIPR assay; format: functional, cell-based
T1 sequence (whole entry): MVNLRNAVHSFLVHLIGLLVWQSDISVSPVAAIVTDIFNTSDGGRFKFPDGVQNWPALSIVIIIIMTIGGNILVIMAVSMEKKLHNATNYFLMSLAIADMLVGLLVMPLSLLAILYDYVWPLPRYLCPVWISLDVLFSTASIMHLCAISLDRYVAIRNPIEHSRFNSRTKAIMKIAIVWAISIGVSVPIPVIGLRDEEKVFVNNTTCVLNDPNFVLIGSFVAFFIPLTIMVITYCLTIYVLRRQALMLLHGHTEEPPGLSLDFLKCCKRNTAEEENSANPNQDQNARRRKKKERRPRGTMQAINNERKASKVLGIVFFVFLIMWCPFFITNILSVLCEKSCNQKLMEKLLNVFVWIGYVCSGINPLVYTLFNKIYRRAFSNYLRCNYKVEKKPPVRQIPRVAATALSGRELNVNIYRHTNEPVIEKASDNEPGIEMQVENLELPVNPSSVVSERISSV
In short: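 CHO cells stably expressing human unedited INI 5-HT2CR were plated, serum-starved 3 h, then loaded with Calcium 4 dye plus 2.5 mM probenecid (60 min 37 °C, then 15 min RT). Compound (1 nM) was added; the read after this addition gave intrinsic agonism. 5-HT (10 pM–10 μM) followed 15 min later. FLIPR-TETRA: 10 s baseline, 1 s reads for 120 s after compound and 360 s after 5-HT. Emax came from 4-parameter fits, ≥3 biological replicates in triplicate.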

[3] = test system: CHO; assay: Cytotoxicity against CHO cells at 0.1 to 1000 nM after 1 hrs by LDH release assay; format: cell-based, Cricetulus griseus; conditions: chinese hamster, 1 µM
In short: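 Lactate dehydrogenase release assay for cytotoxicity, compounds tested at 0.1 nM and 1 μM.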

[4] = molecular target: 5-hydroxytryptamine receptor 1A (Homo sapiens) (UniProt P08908); assay: Displacement of [3H]-8-OH-DPAT from recombinant human 5-HT1AR expressed in CHO cell membranes at 10 uM after 90 mins by scintillation counting method relative to control
5-hydroxytryptamine receptor 1A (Homo sapiens), sequence (P08908 whole entry): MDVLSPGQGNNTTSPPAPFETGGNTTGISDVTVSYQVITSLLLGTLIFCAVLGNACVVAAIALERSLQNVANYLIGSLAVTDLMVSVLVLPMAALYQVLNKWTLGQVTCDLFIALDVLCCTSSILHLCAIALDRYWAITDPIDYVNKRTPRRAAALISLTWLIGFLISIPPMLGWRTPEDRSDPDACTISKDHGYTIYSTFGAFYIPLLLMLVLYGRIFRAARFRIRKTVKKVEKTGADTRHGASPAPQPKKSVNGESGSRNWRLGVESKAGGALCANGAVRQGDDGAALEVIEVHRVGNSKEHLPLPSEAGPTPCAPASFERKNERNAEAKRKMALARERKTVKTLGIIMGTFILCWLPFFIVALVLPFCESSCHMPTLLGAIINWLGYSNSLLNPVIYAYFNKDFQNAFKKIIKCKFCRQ

[5] = molecular target: 5-HT2A receptor (Homo sapiens, UniProt P28223); assay: Displacement of [3H]-Ketanserin from recombinant human 5-HT2AR expressed in HEKT cell membranes at 10 uM after 90 mins by scintillation counting method relative to control; conditions: probe [3H]-Ketanserin
5-HT2A receptor, sequence (P28223 whole entry): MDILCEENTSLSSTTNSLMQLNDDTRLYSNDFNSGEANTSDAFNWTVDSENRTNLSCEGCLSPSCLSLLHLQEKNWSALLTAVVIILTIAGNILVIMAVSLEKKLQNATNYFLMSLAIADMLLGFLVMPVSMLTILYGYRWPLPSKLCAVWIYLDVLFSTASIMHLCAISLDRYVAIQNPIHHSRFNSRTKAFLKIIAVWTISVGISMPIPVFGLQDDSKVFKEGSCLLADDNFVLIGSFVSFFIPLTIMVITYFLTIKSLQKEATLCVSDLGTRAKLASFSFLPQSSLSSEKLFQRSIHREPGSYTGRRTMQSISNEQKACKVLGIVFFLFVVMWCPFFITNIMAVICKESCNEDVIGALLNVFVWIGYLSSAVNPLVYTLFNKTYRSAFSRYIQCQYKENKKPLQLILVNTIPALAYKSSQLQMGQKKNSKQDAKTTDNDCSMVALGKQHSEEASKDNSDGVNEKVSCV

[6] = molecular target: T1, 5-hydroxytryptamine receptor 2C (Homo sapiens); assay: Displacement of [3H]-mesulergine from recombinant human 5-HT2CR expressed in Flp-IN HEK cell membranes at 10 uM after 90 mins by scintillation counting method relative to control
In short: (§1)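 Single-concentration screen at 10 μM test compound, each target labelled with the radioligand given in the line. The read-out is mean % inhibition of specific radioligand binding (n = 4). Targets above 50% inhibition went on to full competition isotherms, and Ki came from best-fit IC50 by the Cheng–Prusoff equation.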

[7] = molecular target: 5-hydroxytryptamine receptor 3A (Homo sapiens) (UniProt P46098); assay: Displacement of [3H]-LY278584 from recombinant human 5-HT3R expressed in HEK cell membranes at 10 uM after 90 mins by scintillation counting method relative to control
5-hydroxytryptamine receptor 3A (Homo sapiens), sequence (P46098 whole entry): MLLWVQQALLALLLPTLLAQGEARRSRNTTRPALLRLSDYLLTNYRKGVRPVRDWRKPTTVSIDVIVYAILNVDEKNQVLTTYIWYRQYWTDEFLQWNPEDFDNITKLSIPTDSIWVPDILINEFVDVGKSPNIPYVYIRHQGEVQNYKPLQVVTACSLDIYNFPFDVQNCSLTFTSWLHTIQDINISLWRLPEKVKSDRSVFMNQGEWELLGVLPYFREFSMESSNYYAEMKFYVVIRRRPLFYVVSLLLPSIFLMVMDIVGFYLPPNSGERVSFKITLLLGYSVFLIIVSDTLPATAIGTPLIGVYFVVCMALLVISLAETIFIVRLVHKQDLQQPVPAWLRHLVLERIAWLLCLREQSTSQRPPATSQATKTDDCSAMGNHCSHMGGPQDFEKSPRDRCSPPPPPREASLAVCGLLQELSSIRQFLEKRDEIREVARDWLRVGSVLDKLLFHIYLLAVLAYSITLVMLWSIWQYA

[8] = molecular target: 5-hydroxytryptamine receptor 6 (Homo sapiens) (UniProt P50406); assay: Displacement of [3H]-LSD from recombinant human 5-HT6R expressed in HEK cell membranes at 10 uM after 90 mins by scintillation counting method relative to control
5-hydroxytryptamine receptor 6 (Homo sapiens), sequence (P50406 whole entry): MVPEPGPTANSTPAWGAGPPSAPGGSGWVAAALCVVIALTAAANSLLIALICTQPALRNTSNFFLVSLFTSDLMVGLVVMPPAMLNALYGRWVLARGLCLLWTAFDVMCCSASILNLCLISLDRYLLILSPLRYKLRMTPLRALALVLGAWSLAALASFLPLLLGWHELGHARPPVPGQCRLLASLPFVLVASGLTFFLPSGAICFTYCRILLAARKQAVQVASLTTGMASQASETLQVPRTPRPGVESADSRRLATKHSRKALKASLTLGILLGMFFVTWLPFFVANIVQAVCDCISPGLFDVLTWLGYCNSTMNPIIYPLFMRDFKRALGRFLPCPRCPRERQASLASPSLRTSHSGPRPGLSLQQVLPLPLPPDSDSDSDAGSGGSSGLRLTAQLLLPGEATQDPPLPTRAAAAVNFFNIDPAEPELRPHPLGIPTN

[9] = molecular target: D(3) dopamine receptor (Homo sapiens) (UniProt P35462); assay: Displacement of [3H]-N-methylspiperone from recombinant human D3R expressed in HEK cell membranes at 10 uM after 90 mins by scintillation counting method relative to control; in short: as §1
D(3) dopamine receptor (Homo sapiens), sequence (P35462 whole entry): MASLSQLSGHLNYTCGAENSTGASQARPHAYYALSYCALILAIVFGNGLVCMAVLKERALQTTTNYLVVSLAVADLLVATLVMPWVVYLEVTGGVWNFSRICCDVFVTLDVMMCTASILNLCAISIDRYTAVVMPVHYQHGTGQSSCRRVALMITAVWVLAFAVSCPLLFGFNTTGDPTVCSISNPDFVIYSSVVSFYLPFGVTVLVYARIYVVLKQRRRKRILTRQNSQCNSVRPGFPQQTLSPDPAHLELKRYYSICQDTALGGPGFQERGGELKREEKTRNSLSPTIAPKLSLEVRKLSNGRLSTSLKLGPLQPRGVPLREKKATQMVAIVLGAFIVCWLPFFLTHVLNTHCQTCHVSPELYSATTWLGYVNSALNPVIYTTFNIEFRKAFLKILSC

[10] = molecular target: D(1B) dopamine receptor (Homo sapiens) (UniProt P21918); assay: Displacement of [3H]-SCH23390 from recombinant human D5R expressed in HEKT cell membranes at 10 uM after 90 mins by scintillation counting method relative to control
D(1B) dopamine receptor (Homo sapiens), sequence (P21918 whole entry): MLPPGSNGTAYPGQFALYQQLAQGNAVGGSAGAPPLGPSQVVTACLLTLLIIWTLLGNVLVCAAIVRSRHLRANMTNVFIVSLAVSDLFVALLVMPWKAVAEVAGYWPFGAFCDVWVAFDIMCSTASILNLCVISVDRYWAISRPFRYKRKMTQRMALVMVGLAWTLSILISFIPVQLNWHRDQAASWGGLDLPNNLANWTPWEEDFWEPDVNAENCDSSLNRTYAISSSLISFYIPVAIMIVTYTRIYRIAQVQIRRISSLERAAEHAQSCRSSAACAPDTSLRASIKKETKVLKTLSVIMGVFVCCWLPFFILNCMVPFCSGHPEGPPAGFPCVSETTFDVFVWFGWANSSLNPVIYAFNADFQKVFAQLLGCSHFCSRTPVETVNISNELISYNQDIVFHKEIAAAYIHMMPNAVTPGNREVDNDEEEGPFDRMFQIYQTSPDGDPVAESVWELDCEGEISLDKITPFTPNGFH

[11] = molecular target: Sodium-dependent dopamine transporter (Homo sapiens) (UniProt Q01959); assay: Displacement of [3H]-WIN35428 from recombinant human DAT expressed in HEK cell membranes at 10 uM after 90 mins by scintillation counting method relative to control; in short: as §1
Sodium-dependent dopamine transporter (Homo sapiens), sequence (Q01959 whole entry): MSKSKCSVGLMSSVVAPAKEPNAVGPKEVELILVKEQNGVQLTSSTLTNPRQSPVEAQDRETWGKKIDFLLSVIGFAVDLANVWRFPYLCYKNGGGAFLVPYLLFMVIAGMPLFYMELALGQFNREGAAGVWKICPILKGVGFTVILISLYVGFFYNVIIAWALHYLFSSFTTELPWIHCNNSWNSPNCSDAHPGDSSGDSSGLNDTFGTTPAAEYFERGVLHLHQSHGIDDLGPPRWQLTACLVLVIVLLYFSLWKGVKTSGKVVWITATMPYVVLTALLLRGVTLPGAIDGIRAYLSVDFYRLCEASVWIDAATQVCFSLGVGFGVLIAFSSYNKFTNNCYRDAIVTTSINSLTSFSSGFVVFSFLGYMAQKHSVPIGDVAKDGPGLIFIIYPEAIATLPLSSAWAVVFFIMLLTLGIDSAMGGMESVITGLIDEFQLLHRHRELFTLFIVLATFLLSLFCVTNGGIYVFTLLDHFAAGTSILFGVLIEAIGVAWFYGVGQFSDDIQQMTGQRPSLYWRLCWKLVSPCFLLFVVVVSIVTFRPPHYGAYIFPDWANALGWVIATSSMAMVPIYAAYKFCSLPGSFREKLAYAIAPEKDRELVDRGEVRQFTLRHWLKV

[12] = molecular target: Sodium-dependent serotonin transporter (Homo sapiens) (UniProt P31645); assay: Displacement of [3H]-citalopram from recombinant human SERT expressed in HEK cell membranes at 10 uM after 90 mins by scintillation counting method relative to control
Sodium-dependent serotonin transporter (Homo sapiens), sequence (P31645 whole entry, looked up): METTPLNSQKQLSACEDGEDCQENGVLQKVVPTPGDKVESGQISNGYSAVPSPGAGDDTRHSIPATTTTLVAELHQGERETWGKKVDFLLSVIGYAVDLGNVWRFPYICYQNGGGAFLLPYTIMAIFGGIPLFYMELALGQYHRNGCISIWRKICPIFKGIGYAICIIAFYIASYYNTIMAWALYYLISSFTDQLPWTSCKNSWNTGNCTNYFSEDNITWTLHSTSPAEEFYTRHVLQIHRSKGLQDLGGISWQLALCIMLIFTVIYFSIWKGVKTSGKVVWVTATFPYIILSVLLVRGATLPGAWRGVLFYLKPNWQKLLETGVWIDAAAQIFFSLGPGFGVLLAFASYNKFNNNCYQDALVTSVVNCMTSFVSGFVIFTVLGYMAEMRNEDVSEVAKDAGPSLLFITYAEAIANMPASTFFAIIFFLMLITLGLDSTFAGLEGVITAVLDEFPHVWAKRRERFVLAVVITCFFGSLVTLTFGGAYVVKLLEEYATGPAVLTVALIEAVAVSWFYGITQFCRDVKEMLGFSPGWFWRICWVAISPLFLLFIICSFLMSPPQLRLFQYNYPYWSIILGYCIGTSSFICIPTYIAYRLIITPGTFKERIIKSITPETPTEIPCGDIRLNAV

[13] = molecular target: Alpha-2A adrenergic receptor (Homo sapiens) (UniProt P08913); assay: Displacement of [3H]-rauwolscine from recombinant human alpha-2A adrenergic receptor expressed in MDCK cell membranes at 10 uM after 90 mins by scintillation counting method relative to control; in short: as §1
Alpha-2A adrenergic receptor (Homo sapiens), sequence (P08913 whole entry): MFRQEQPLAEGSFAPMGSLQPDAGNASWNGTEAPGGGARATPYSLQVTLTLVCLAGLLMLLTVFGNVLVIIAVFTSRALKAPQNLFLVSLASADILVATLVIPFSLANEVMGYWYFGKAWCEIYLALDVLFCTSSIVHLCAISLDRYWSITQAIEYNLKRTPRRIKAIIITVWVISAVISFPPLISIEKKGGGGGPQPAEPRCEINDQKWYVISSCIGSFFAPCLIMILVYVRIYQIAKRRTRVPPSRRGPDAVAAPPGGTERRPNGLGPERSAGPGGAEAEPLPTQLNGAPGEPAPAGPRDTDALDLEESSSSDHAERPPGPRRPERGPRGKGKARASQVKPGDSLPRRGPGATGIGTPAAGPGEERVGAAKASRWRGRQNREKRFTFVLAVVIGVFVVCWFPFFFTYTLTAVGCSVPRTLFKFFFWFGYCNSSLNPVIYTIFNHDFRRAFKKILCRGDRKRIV

[14] = molecular target: Alpha-2B adrenergic receptor (Homo sapiens) (UniProt P18089); assay: Displacement of [3H]-rauwolscine from recombinant human alpha-2B adrenergic receptor expressed in HEKT cell membranes at 10 uM after 90 mins by scintillation counting method relative to control; in short: as §1
Alpha-2B adrenergic receptor (Homo sapiens), sequence (P18089 whole entry): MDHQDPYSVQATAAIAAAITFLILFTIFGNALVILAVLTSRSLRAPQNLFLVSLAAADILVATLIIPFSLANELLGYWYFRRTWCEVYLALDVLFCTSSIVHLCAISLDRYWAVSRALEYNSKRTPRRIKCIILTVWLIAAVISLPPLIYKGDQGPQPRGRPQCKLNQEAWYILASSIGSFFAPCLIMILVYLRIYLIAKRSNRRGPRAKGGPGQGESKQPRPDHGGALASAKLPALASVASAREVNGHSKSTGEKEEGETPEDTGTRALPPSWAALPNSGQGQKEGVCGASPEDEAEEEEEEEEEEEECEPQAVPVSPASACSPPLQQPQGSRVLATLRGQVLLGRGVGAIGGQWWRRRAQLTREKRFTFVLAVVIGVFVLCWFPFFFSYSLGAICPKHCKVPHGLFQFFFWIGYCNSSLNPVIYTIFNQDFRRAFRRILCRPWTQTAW

[15] = Terminal half life in Sprague-Dawley rat at 5 mg/kg, iv administered as single dose; format: ADME, organism-based; conditions: in vivo
[16] = Tmax in Sprague-Dawley rat at 10 mg/kg, po administered as single dose; format: ADME, organism-based; conditions: in vivo
[17] = Cmax in Sprague-Dawley rat at 10 mg/kg, po administered as single dose; format: ADME, organism-based; parameters: dose 10 mg/kg, route oral; conditions: in vivo
[18] = AUC (0 to infinity) in Sprague-Dawley rat at 10 mg/kg, po administered as single dose; format: ADME, organism-based; parameters: dose 10 mg/kg, time infinity, route oral; conditions: in vivo
[19] = test system: Rattus norvegicus; assay: Increase in WAY163909-induced suppression of spontaneous locomotor activity in Sprague-Dawley rat assessed as reduction in total ambulation at 5 mg/kg, ip administered as single dose measured for 30 mins; format: functional, organism-based
In short: (§2)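 Rats (n = 9–10/group) received SB242084 (1 mg/kg ip) or vehicle (8% 2-hydroxypropyl-β-cyclodextrin) 15 min before ip WAY163909 (1 mg/kg) plus compound (5 mg/kg). They were placed in monitors immediately; ambulations and vertical activity were totalled over 30 min. Analysis: ANOVA with Bonferroni comparisons.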

[20] = test system: Rattus norvegicus; assay: Increase in WAY163909-induced suppression of spontaneous locomotor activity in Sprague-Dawley rat assessed as reduction in total vertical activity at 5 mg/kg, ip administered as single dose measured for 30 mins; format: functional, organism-based; in short: as §2
[21] = test system: Rattus norvegicus; assay: Drug discrimination in WAY163909-trained Sprague-Dawley rat assessed as increase in WAY163909-appropriate lever responding at 1 mg/kg, ip co-treated with WAY163909 15 mins prior to test relative to control; format: functional

## CCCCCCCCCCC[C@@H]1CCN[C@H](C(=O)NCC(O)CO)C1 (relative stereo)
[1]
  Activity: Active
[2]
  Activity: inactive
[3]
  Activity: Non-Toxic
[4]
  inhibition: 25.7%
[5]
  inhibition at 1.5 h, 10 µM: 37.1%
[6]
  inhibition: 9.8%
[7]
  inhibition: 27%
[8]
  inhibition: 18.1%
[9]
  inhibition: 71.4%
[10]
  inhibition: 32.5%
[11]
  inhibition: 66.3%
[12]
  inhibition: 24.8%
[13]
  inhibition: 85.1%
[14]
  inhibition: 80.7%
[15]
  beta t1/2: 6.59 h
[16]
  Tmax: 3.3 h
[17]
  Cmax: 68.1 ng/mL
[18]
  AUC: 737 ng·h/mL
[19]
  Activity: Active
[20]
  Activity: Active
[21]
  Emax at 1 mg/kg: 45%
